Experimental data from ChEMBL document CHEMBL4513216, “Probing the Open Global Health Chemical Diversity Library for Multistage-Active Starting Points for Next-Generation Antimalarials” (ACS Infect Dis, 2020).

test: Toxicity liver stage against HepG2, at 10uM; type: cell-based; set-up: test concentration 10 uM, cell line HepG2-A16-CD81EGFP; conditions: human, HepG2-A16-CD81EGFP cells; read-out: INHIBITION
Method in brief: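 Uninfected HepG2-A16-CD81EGFP cells, 3 × 10^3 per well, 1536-well, plated on prespotted compound at 10 μM final, parasite-free screening media added to match infected plates; puromycin 10 μM positive, DMSO 0.5% negative; run in parallel with 48 h PbLuc assay at 37 °C, 5% CO2; viability by CellTiter-Glo luminescence, normalized to controls.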

Structure (SMILES)	cytotoxicity at 10 µM [%]
O=C(CC1CCCC1)NCCS(=O)(=O)N1CCN(c2ccccc2)CC1	-4.07
CN(c1cccnn1)C1CCN(C(=O)c2n[nH]c3c2CCC3)CC1	6.96
O=C(N[C@@H]1CNCCC[C@H]1O)c1ccc(OCCN2CCOCC2)cc1	3.11
Cn1cncc1-c1nnc([C@H]2CCN(CC3CCCCC3)C2)o1	-4.65
CC[C@H]1CN(C(=O)C2CC2)CC[C@H]1CC(=O)NCCN1CCOCC1	-7.3
Cc1ccc(Oc2ncccc2C(=O)N(C)CC2OCCO2)c(C)c1	3.54
COc1ccc(C(=O)Nc2ccccc2C(C)C)c(OC)n1	3.66
O=C(CC1CCCC1)N1CCN2C[C@@H](CO)[C@H](c3ccccc3)[C@H]2C1	-4.73
COc1cccc(C(=O)NCC2CCN(C(=O)c3ccoc3)CC2)c1	15.9
CCS(=O)(=O)CCNC(=O)c1cc2n(n1)CCCO2	-8.81
C[C@H]1C[C@H]2CN(C(=O)C3=CCCCC3)CC[C@H]2O1	4.76
CN(C)C(=O)NCc1nnc2n1CCN(Cc1ccsc1)C2	8.31
COCCN1CCC2(COCc3c(C)nc(N(C)C)nc32)C1 (stereo not given)	-132
CC(=O)N1[C@H](Cn2cncn2)C[C@@H]2CN(Cc3nccs3)CC[C@@H]21	10
CCN1C(=O)C[C@@H]2[C@@H]1CCN2S(=O)(=O)Cc1ccc(C)cc1	-6.22
CNC(=O)c1cc2c(nc1NCC1CC1)CCN(c1ncccn1)CC2	0.283
Cc1cccc(CN2CC[C@@H]3[C@@H]2CCN3C(=O)c2cnoc2C)n1	-21.1
Cn1cc(Br)c(C(=O)NCCCn2cc(Br)cn2)n1	-6.4
Cc1c(-c2cc(C(F)F)nc3sc(C(N)=O)c(N)c23)cnn1C	10.1
COc1c(CC2CC(C(=O)O)=NO2)c(Br)c2c(c1OC)OCO2 (stereo not given)	6.36
CCC(=O)Nc1nnc(CCOc2ccccc2)s1	7.16
OCc1n[nH]c(-c2ccc(F)cc2)n1	-4.64

Structure (SMILES)	cytotoxicity at 10 µM [%]
Cc1sc(C(=O)NC(C)C)cc1S(=O)(=O)N(C)C	-7.84
Cc1cncnc1C1CCN(CC(N)=O)CC1	-6.84
CC(C)CC(=O)N1CCC(c2nnc3n2CCCCC3)CC1	-28
Cc1ccnc(C2CCCN2C(=O)CN(C)C)n1 (stereo not given)	-19.1
Cc1cc2c(=O)n3c(nc2s1)CCN(C(=O)c1ccnn1C)CC3	-4.08
CCc1nnc2n1CCN(C(=O)C1CCC(n3cccc3)CC1)C2 (stereo not given)	-1.5
O=C(c1cnc(-c2ccccc2)nc1)N1CCOC2(CCCC2)C1	-1.39
Cc1noc(C)c1NC(=O)Cn1cc(Br)ccc1=O	8.99
CCN(Cc1ccc(C#N)cc1F)C(=O)C(C)(C)C	5.73
Cc1cc(NCc2cn(C)nc2-c2cccnc2)n(C)n1	12
Cc1c(NC(=O)NC(C)CCO)cccc1OC1CCCC1 (stereo not given)	-7.18
NC(=O)c1cn[nH]c1NC(=O)c1ccc2c(c1)OCO2	1.03
O=C(COC1CCCC1)NCc1ccc(O)c(F)c1	-2.43
Cn1nc2c(cc1=O)CN(CCCOc1ccc(C#N)cc1)CC2	22.9
Cc1noc(NCc2ccc(F)cc2F)n1	-4.49
COc1ccccc1CC1CCN(C(=O)CCN2CCOC2=O)CC1	3.76
CC(Cc1c(F)cccc1F)NC(=O)CN(CC(N)=O)C(C)C (stereo not given)	-10.5
CN(C)CCSc1ccc(NC(=O)c2nccn3ccnc23)cc1	-6.25
COCCN(Cc1ccc(F)cc1Cl)C(=O)c1c(C)noc1C	-1.82
COC(=O)[C@H](C)NC(=O)Cc1c(C)nc2c(c1C)c(=O)[nH]n2C	10.7
CCn1cnnc1C1CCN(C(=O)c2cnn(C(C)(C)C)c2)CC1	4.78
Cc1cc(NC(=O)CN2CCCC(Cn3cncn3)C2)no1 (stereo not given)	-0.749

Structure (SMILES)	cytotoxicity at 10 µM [%]
Cc1nc(C2(NCc3ccc(C#N)cc3F)CCCC2)no1	2.78
CC(C)(O)CSCCNC(=O)c1ccc(F)cc1Cl	-10.9
Clc1cncc(NCc2cccc(COC3CCOCC3)c2)n1	14.6
O=C(c1ncoc1-c1ccco1)N(Cc1ccco1)CC1CCCO1 (stereo not given)	-2.05
COc1ccc(CSc2nnc(N)n2C2CC2)cc1F	5.11
CC(c1ccc(-n2cncn2)cc1)N(C)Cc1ccccn1 (stereo not given)	8.86
O=C(NCCOCC1CC1)Nc1ccc(F)cc1	9.28
CN(CC(=O)NC(C)(C#N)C1CC1)Cc1nnc(C2CC2)n1C (stereo not given)	7.32
Cc1cccc(N2CCN(C(=O)CCc3ccsc3)C(C)C2)n1 (stereo not given)	18.4
CCOc1ccnc(N2CCN(C(=O)CCc3ccncc3)CC2)n1	-0.662
CCc1nc(CCNC(=O)NC2CC2)sc1C	-14.4
O=C(NC1(c2nnn(CCO)n2)CCCC1)c1ccccc1	14.8
c1coc(-c2noc(CN3CCC(c4ccn[nH]4)CC3)n2)c1	-8.19
COc1ccnc(N2CCN(C(=O)c3csc(C4CC4)n3)CC2)n1	4.85
COc1ccc(F)cc1C(C)NC(=O)c1nnc(C)s1 (stereo not given)	-0.213
CN(C)S(=O)(=O)N1CCN(c2nccc(C(F)(F)F)n2)CC1	-7.04
Cc1cc(C)n(CCCNC(=O)C(C)NC(=O)c2ccccc2Cl)n1 (stereo not given)	-0.136
O=C(c1ccc[nH]1)N1CCCn2c(nnc2Cn2cccn2)C1	8.06
COCC1CN(C(=O)c2ccco2)Cc2nccn2C1 (stereo not given)	-107
CN(C)CCO[C@H]1CN(C(=O)c2cscn2)[C@@H]2COC[C@H]12	1.43
CCOC[C@@H]1CC[C@H]2[C@H](CCN2S(=O)(=O)c2ccc(F)cc2)O1	1.39
CN1C(=O)CC(c2cnn(C)c2)C12CCN(C(=O)C1CC=CC1)CC2 (stereo not given)	5.84

Structure (SMILES)	cytotoxicity at 10 µM [%]
CC(C)NC(=O)N1CC(=O)c2sc(NC3CCCCC3)nc2C1	-7.91
COc1cccc(CN(C)C(C)c2ccon2)c1OCCn1ccnc1 (stereo not given)	-5.17
O=C(c1csc2nc(-c3ccc(Cl)cc3)cn12)N1CCCC(CO)C1 (stereo not given)	2.2
COCCn1cnnc1CCn1ccnc1-c1ccccc1Cl	-8.25
CCc1nc(C)c([C@H]2CN(C)C[C@@H]2C(=O)NCc2ccccn2)[nH]1	2.77
COc1ccc(-c2ccc(C(=O)N3CCC[C@@H]3CO)o2)cc1	7.44
O=C(NCc1c[nH]c(=O)[nH]c1=O)C1CCOc2ccccc2C1 (stereo not given)	-3.03
O=C1CCC2(CCNCC2)CN1CCCNc1cccnc1	-6.46
OCC(O)CN1CCc2onc(-c3ccc(C(F)(F)F)cc3)c2C1 (stereo not given)	-3.24
Cc1nonc1C1CCCN1C(=O)c1cn2ccsc2n1 (stereo not given)	9.59
COCCc1nc(CN2CC(C)(c3ccccc3)CCC2=O)no1 (stereo not given)	-3.07
CN1CCN(C(=O)c2cccc(S(=O)(=O)NCC3(C)COC3)c2)CC1	-14.1
Cc1cc(CNC(=O)c2cn(CCC3CCCCN3)nn2)on1 (stereo not given)	-7.19
CCn1cnnc1CN(C)c1nccc(C2CCCC2)n1	0.998
O=C(NCc1cnn2ccccc12)NC1CCCC1	-2.91
Cc1nn(C2CCCCC2)c2nc(C(C)(C)CN3CCOCC3)[nH]c12	-3.64
O=C(CSc1ccncc1)N1CCC2(CC1)c1ccccc1CC2O (stereo not given)	-2.36
CC1CCN(S(=O)(=O)N2CCCC(c3cccc(C(=O)O)c3)C2)CC1 (stereo not given)	-13.3
Cc1cccc(N2CCC3(CCCN3Cc3c(C)nn(C)c3C)CC2)n1	-8.35
O=C(O)c1cccc(C2CCCN(S(=O)(=O)N3CCOCC3)C2)c1 (stereo not given)	9.45
CCCn1nc(C)c(CNC(=O)C2COc3c(cccc3OC)C2)c1C (stereo not given)	-11.8
COc1nc(C)c(C(=O)N(C)Cc2nc(-c3ccccn3)no2)s1	-8.44

Structure (SMILES)	cytotoxicity at 10 µM [%]
Cc1cc(C[C@@H]2COC[C@@H]2NC(=O)CN2CCCN(C)CC2)on1	-15
O=C(c1ccccc1-c1ccccc1)N1CCOC2(CNCCOC2)C1 (stereo not given)	-16.2
O=C(CSCC1CC1)N1CCCC(c2nccn2Cc2ccncc2)C1 (stereo not given)	-13.3
Cc1cc(C)n(CCC(=O)N2CCC(Nc3cccnn3)CC2)n1	-6.36
COc1ccccc1CNC(=O)Cn1nc(-c2ccc(F)cc2)oc1=O	-10.8
CS(=O)(=O)Cc1ccc(C(=O)NC2CCc3nccn3C2)o1 (stereo not given)	-8.77
O=C(NCCCn1cncn1)N1CCC(N2CCCCC2)CC1	-7.01
O=C(CSc1ccc(F)cc1F)NS(=O)(=O)c1ccc2c(c1)OCCO2	-10.7
Cc1cc(NC(=O)NCC(C)N2CCOCC2)n(C)n1 (stereo not given)	-18.3
O=C(c1ccn(-c2ccc(F)cc2)n1)N1CCCC(n2ccnc2)C1 (stereo not given)	-16.3
Cc1ccc(OCCC(=O)N2CCC(c3nncn3C)CC2)c(C)c1	-6.27
COCCOc1ccc(NC(=O)N2CCCC2c2cccs2)cn1 (stereo not given)	-3.17
COCC(c1cccc(C(F)(F)F)c1)N(C)C(=O)c1cc(C)n[nH]1 (stereo not given)	-14.1
CN1CC2(CCN(Cc3cccnc3)CC2)c2cccc(F)c21	10.7
COCCC(=O)N1CCn2cc(CN3CCN(C)CC3)nc2C1	-3.13
CC(C)OCCCN(Cc1ccncc1)Cc1cc(F)ccc1F	-29.2
OC(CN1CCN(Cc2cccc(F)c2)CC1)C1CC1 (stereo not given)	-2.45
O=C(c1cnccn1)N1CCCC2(CCN(c3ccccn3)C2)C1 (stereo not given)	5.77
Fc1cnc(N2CCCn3c(CN4CCOCC4)nnc3C2)nc1	-138
COCCN1C[C@@H]2CCCO[C@@H]2[C@H](NC(=O)c2cnccn2)C1	0.766
Cc1csc(NC(=O)[C@@H]2C[C@H]3[C@H](CCN3c3ncccn3)O2)n1	-13.8
O=C(c1ccccn1)N1C[C@H]2CC[C@@H](C1)N(C(=O)CCc1ccsc1)C2	-12.7
